# Assay results of several laboratories.
# Compare with care: the assays were run in different laboratories.
SMILES,target or system,test,test system,conditions,quantity,value
CN[C@H](CC(C)C)C(=O)N[C@H]1C(=O)N[C@@H](CC(N)=O)C(=O)N[C@H]2C(=O)N[C@H]3C(=O)N[C@H](C(=O)N[C@H](C(=O)O)c4cc(O)cc(O)c4-c4cc3ccc4O)[C@H](O)c3ccc(c(Cl)c3)Oc3cc2cc(c3O[C@@H]2O[C@H](CO)[C@@H](O)[C@H](O)[C@H]2O[C@H]2C[C@](C)(N)[C@H](O)[C@H](C)O2)Oc2ccc(cc2Cl)[C@H]1O,Streptococcus pyogenes,microbial growth,,,MIC,0.25 µg/mL
CCCCCCCCCCCCCCCC(=O)NP(=O)(O)O,Bacillus anthracis,microbial growth,STERNE34F2,,MIC,> 200 µg/mL
O=C(O)c1cn(C2CC2)c2cc(N3CCNCC3)c(F)cc2c1=O,Bacillus anthracis,microbial growth,34F2,,MIC,0.781 µM
CN[C@@H]1[C@H](O)[C@H](NC)[C@H]2O[C@@]3(O)C(=O)C[C@@H](C)O[C@H]3O[C@@H]2[C@H]1O,Bacillus anthracis,microbial growth,STERNE34F2,,MIC,25 µg/mL
CC(=O)C1=C(O)C(CC(C)C)NC1=O (stereo not shown),Stenotrophomonas maltophilia,microbial growth,ATCC13637,,MIC,> 200 µg/mL
C=CCCCCCCCCC(=O)C(F)(F)P(=O)(O)O,Bacillus anthracis,microbial growth,STERNE34F2,,MIC,> 200 µg/mL
CCOC(=O)Nc1ccc(NCc2ccc(F)cc2)cc1N,,MES seizures,rat,intraperitoneal,ED50,4.01 mg/kg
CC(C)[C@H](N)C(=O)OCCCCCn1cnc2nc(NCc3ccc(Cl)c(Cl)c3)[nH]c(=O)c21,Bifidobacterium,"microbial growth, agar dilution",,48 h,MIC,32 µg/mL
CCCCCCCCCC#CCCCCC(=O)O,Leishmania infantum,parasite growth,,promastigote,EC50,102 µM
O=C(CCCCC1CCCCC1)CP(=O)(O)O,Bacillus anthracis,microbial growth,STERNE34F2,,MIC,200 µg/mL
CC1=NN(CNc2ccc(O)cc2)C(=O)C1=NNn1c(-c2ccccc2)nc2ccccc2c1=O,Vibrio cholerae,"microbial growth, broth dilution",,24 h,MIC,107 µM
CCCCCCCCCCCCCCCC(=O)NS(=O)(=O)Oc1ccc(OC)cc1,Bacillus anthracis,microbial growth,STERNE34F2,,MIC,3.12 µg/mL
CC1=NN(CNC(=O)c2ccccc2)C(=O)C1=NNn1c(-c2ccccc2)nc2ccccc2c1=O,Vibrio cholerae,"microbial growth, broth dilution",,24 h,MIC,51.9 µM
CC(C=CC(O)=C1C(=O)CNC1=O)=CC(C)C1OC2(C)OC(C(O)C=C2C)C1C (stereo not shown),Bacillus anthracis,microbial growth,34F2,,MIC,25 µM
CCCCCCCC/C=C\CCCCCCCCNC(=O)CP(=O)(O)O,Bacillus anthracis,microbial growth,STERNE34F2,,MIC,0.1 µg/mL
CC1=NN(CNc2ccccn2)C(=O)C1=NNn1c(-c2ccccc2)nc2ccccc2c1=O,Vibrio cholerae,"microbial growth, broth dilution",,24 h,MIC,55.2 µM
OC[C@H]1O[C@@H](n2cnc3c(NC4CCCC4)ncnc32)[C@H](O)[C@@H]1O,,MES seizures,rat,oral,ED50,> 10 mg/kg
CCCCCCCCCCCCCCCC(=O)CP(=O)(O)O,Bacillus anthracis,microbial growth,STERNE34F2,,MIC,1.56 µg/mL
O=C1NN=C(N=Cc2ccccc2O)C1=NNn1c(-c2ccccc2)nc2ccccc2c1=O,Vibrio cholerae,"microbial growth, broth dilution",,24 h,MIC,55.4 µM
